Measured values gathered from unrelated publications.
Protocols differ between the studies behind these lines.
Target: Serine/threonine-protein kinase mTOR (MTOR, Homo sapiens, UniProt P42345)

Structure (SMILES) | effect on | method | tested at | remaining binding
c1ccc(N2CCN(Cc3nc4ccccc4[nH]3)CC2)nc1 | cell-free assay | competition with immobilised ligand | 1 µM | 100%
c1cncc(-c2cccc(Nc3nccc(NC4CCCCC4)n3)c2)c1 | binding | competition with immobilised ligand | 10 µM | 94%
O=C(NCC1CCOCC1)c1n[nH]cc1NC(=O)c1c(F)cccc1F | binding | competition with immobilised ligand | 1 µM | 100%
C[C@H]1CCN(c2nccc(-c3cnn4ncccc34)n2)C1 | binding | – | 1 µM | 100%
COc1cc(-c2cn(C3CCc4ccccc4N(CC(F)(F)F)C3=O)nn2)ccc1-n1ccc(C)n1 (stereo not drawn) | cell-free assay | competition with immobilised ligand | 1 µM | 100%
CN(C)c1ncc(F)c(-c2cnn3ncccc23)n1 | binding | – | 1 µM | 100%
COc1cnc(Nc2cccc(S(N)(=O)=O)c2)nc1N1CCN(c2ccccc2)CC1 | binding | competition with immobilised ligand | 1 µM | 93%
O=C(c1ccc(Nc2ncc(Cl)c(-c3cc4ccccc4s3)n2)cc1)N1CCC(N2CCCC2)CC1 | binding | competition with immobilised ligand | 1 µM | 80%
COc1ncc2cc3ccccc3nc2c1C#N | cell-free assay | competition with immobilised ligand | 5 µM | 91%
CNC(=O)Nc1ccc2c(c1)CC[C@@]21OC(=O)N(CC(=O)N(Cc2ccc(F)cc2)[C@@H](C)C(F)(F)F)C1=O | cell-free assay | competition with immobilised ligand | 1 µM | 92%
O=C(NCCCN1CCOCC1)c1ccc(Nc2ncc(Cl)c(-c3ccc(Cl)s3)n2)cc1 | binding | competition with immobilised ligand | 1 µM | 94%
CN(C)C(=O)Cn1cc(-c2nc(C3(c4ccc(-c5cnc(N)nc5)cc4)CC3)no2)cn1 | cell-free assay | competition with immobilised ligand | 1 µM | 91%
CN(CCCC(F)(F)F)c1nccc(-c2cnn3ncccc23)n1 | binding | – | 1 µM | 95%
CN(C)CC#Cc1ccc(OCCCc2sc(N3CCc4cccc(C(=O)Nc5nc6ccccc6s5)c4C3)nc2C(=O)O)c(F)c1 | cell-free assay | competition with immobilised ligand | 1 µM | 100%
CN(C)c1nccc(-c2cnn3ncccc23)n1 | binding | – | 1 µM | 100%
O=C(Nc1ccc(Oc2ccc(F)cc2)cc1)N1CCc2ncccc2[C@H]1c1ccc(F)cc1 | cell-free assay | competition with immobilised ligand | 1 µM | 100%
Cc1cnn2ncc(-c3ccnc(N(C)C)n3)c2c1 | binding | – | 1 µM | 100%
O=C(c1ccc(Nc2nccc(-c3cc4ccccc4s3)n2)cc1)N1CCC(N2CCCC2)CC1 | binding | competition with immobilised ligand | 1 µM | 100%
C[C@@H](c1ccc(-n2cnc3c(N)ncnc32)cc1)N1CCc2nn(C)c(Cc3ccccc3)c2C1=O | binding | competition with immobilised ligand | 0.1 µM | 83%
N[C@H]1CCN(c2nccc(-c3cnn4ncccc34)n2)C1 | binding | – | 1 µM | 66%
FC(F)(F)Oc1cccc(-c2cnc3ccc(-c4ccncc4)nn23)c1 | cell-free assay | competition with immobilised ligand | 5 µM | 42%
